Consider 2 molecules from ChEMBL document CHEMBL5154824, “Design and synthesis of multifunctional microtubule targeting agents endowed with dual pro-apoptotic and anti-autophagic efficacy” (Eur J Med Chem, 2022).

The target of experiment [1] is T1, Tubulin (Homo sapiens) (UniProt P68371+Q9H4B7+P0DPH7+P68366+Q13509+Q71U36+P04350+Q3ZCM7+P07437+P68363+Q9BQE3+Q6PEY2+Q13885+Q9BVA1+Q9BUF5). The experiment can be described thus: Binding affinity to tubulin (unknown origin) using podophyllotoxin by Competition assay. Format: protein-complex assay. A digest of the protocol: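 Fluorescence competition: compound and tubulin at equal concentrations (0.1, 0.5 or 1 μM each) titrated with podophyllotoxin up to 10 μM; excitation 350 nm, emission read at 450 nm on plate reader; displacement judged as fluorescence decrease.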

Experiment [2] deals with A2780. The experiment can be described thus: Cytotoxicity against human A2780AD cells assessed as inhibition of cell growth measured after 48 hrs by MTT assay. Format: functional, cell-based. As to conditions: A2780, 48 h. A digest of the protocol: (§1)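 MTT assay. Cells were exposed for 48 h to increasing concentrations of compound. Ovarian A2780 was paired with its P-gp-overexpressing A2780AD counterpart, and HeLa with HeLa β3, which overexpresses the tubulin β3 isotype. IC50 is the mean ± SD of three independent experiments.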
For orientation: Tetrazolium assays rely on reduction of a dye to a coloured formazan, in cell work by metabolically active cells.

A short description of experiment [3]: Ratio of IC50 for cytotoxicity against human HeLa cells overexpressing tubulin beta3 assessed as inhibition of cell growth measured after 48 hrs to IC50 for cytotoxicity against human HeLa cells assessed as inhibition of cell growth measured after 48 hrs. Format: functional. A digest of the protocol:
(§2)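 MTT assay: cells exposed to increasing compound concentrations for 48 h. Lines were A2780 and its P-gp-overexpressing A2780AD counterpart, and HeLa and HeLa β3 (tubulin β3-overexpressing). IC50 is the mean ± SD of three independent experiments. R/S is the IC50 in the resistant line divided by that in the parental line.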

Experiment [4] deals with HeLa. The experiment can be described thus: Cytotoxicity against human HeLa cells overexpressing tubulin beta3 assessed as inhibition of cell growth measured after 48 hrs by MTT assay. Format: functional, cell-based. A digest of the protocol: as §1
The test system of experiment [5] is A2780. Nature of the experiment: Cytotoxicity against human A2780 cells assessed as inhibition of cell growth measured after 48 hrs by MTT assay. Particulars: A2780, 48 h. Format: functional, cell-based. A digest of the protocol: as §1
The nature of experiment [6]: Ratio of IC50 for cytotoxicity against human […] assessed as inhibition of cell growth measured after 48 hrs to IC50 for cytotoxicity against human A2780 cells assessed as inhibition of cell growth measured after 48 hrs. Format: functional. A digest of the protocol: as §2
The test system of a further experiment is SCC-4. The experiment can be described thus: Induction of apoptosis in human SCC-4 cells assessed as increase in apoptotic cells at 0.5 uM after 48 hrs by Annexin V-FITC/PI staining based flow cytometry method. Format: functional, cell-based. A digest of the protocol: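 SCC4 cells were treated at 0.5 or 2 μM for 48 h, then stained with Annexin V/PI and analysed by flow cytometry. Data are mean ± SEM of three independent experiments, with an unpaired one-tailed t-test versus vehicle.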
In general terms: A flow cytometer gives signals particle by particle.

Experiment [7] concerns the target T1, Tubulin (Homo sapiens). Nature of the experiment: Binding affinity to tubulin (unknown origin) assessed as fluorescence peak around 460 nm by UV/vis absorption spectroscopy. Format: protein-complex assay.
Another experiment concerns Ca9-22. Nature of the experiment: Induction of apoptosis in human Ca9-22 cells assessed as increase in apoptotic cells at 0.5 uM after 48 hrs by Annexin V-FITC/PI staining based flow cytometry method. Format: functional, cell-based. A digest of the protocol:
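Ca9.22 or TR146 cells were seeded at 30×10^4 cells/mL and treated with 500 nM compound or 1% EtOH (v/v) vehicle for 48 h. Annexin V/PI staining was read by flow cytometry, gating 10,000 cells on vehicle-treated cells. Data are mean ± SEM (n = 3).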

Experiment [8] deals with HeLa. The experiment can be described thus: Induction of autophagy in human HeLa cells assessed as increase in number of autophagosomes formation at 1 uM measured after 3 hrs by immunofluorescence based laser scanning confocal microscopic analysis. Format: functional, cell-based. A digest of the protocol:
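HeLa cells in growth medium were treated at 1 or 10 μM, with BafA1 300 nM as reference, for 3 h. Cells were fixed in ice-cold methanol, immunostained for LC3 (autophagosomes) and LAMP1, and imaged by laser scanning confocal microscopy.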

The test system of experiment [9] is HeLa. The experiment can be described thus: Inhibition of autophagosome degradationin human HeLa cells at 1 uM incubated for 3 hrs with HBSS medium by immunofluorescence based laser scanning confocal microscopic analysis. Format: functional, cell-based. A digest of the protocol: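 HeLa cells were treated in HBSS at 1 or 10 μM, with BafA1 300 nM as reference, for 3 h. After fixation in ice-cold methanol, LC3 and LAMP1 were immunostained. Laser scanning confocal microscopy assessed autophagosome number and LC3/LAMP1 colocalisation.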

In experiment [10] the test system is HeLa. The experiment can be described thus: Induction of morphological changes in human HeLa cells assessed as golgi complex fragmentation at 1 uM incubated for 3 hrs by phalloidin staining based laser scanning confocal microscopic analysis. Format: functional, cell-based. A digest of the protocol:
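HeLa cells in growth medium were treated at 1 or 10 μM, with BafA1 300 nM as reference, for 3 h. Cells were fixed in 4% PFA, stained with anti-GM130 for the Golgi and AF647-phalloidin for actin, and imaged by laser scanning confocal microscopy.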

The source made the active and inactive calls. No cut-off for these calls is given here.

Turning to `CN1CCN(C(=O)OC2=C(c3cccc4ncccc34)Oc3cc4ccccc4cc3-n3cccc32)CC1`, the result at Tubulin (Homo sapiens) [1], with SCC-4, at Tubulin (Homo sapiens) [7] and in the experiment on Ca9-22 was Active. The figures for the IC50 with A2780 [2], in the experiment with HeLa [4] and in the experiment on A2780 [5] were 0.399 µM, 0.331 µM and 0.6 µM, respectively. The “Ratio IC50” value was 0.71 in [3] and 0.67 in experiment [6].
Take `O=C(OC1=C(c2cccc3ncccc23)Oc2cc3ccccc3cc2-n2cccc21)C1CCNCC1`: the outcome in the experiment on HeLa [8], with HeLa [9] and in the experiment on HeLa [10] was Active.
